{"source": "paper PMC8458670", "about": "(Slas Discovery, 2022)", "key": {"SARS-CoV-2 nsp14": {"molecular_target": "SARS-CoV-2 nsp14 (Severe acute respiratory syndrome coronavirus 2, UniProt P0DTD1)", "test": "Radiometric nsp14 MTase activity assay", "type": "biochemical"}, "[1]": {"molecular_target": "nsp14 (amino acids 1-527) (Severe acute respiratory syndrome coronavirus 2, UniProt P0DTD1)", "test": "Surface plasmon resonance binding to biotinylated nsp14", "set-up": "species or system SARS-CoV-2", "method_in_brief": "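SPR used N-terminally biotinylated nsp14 (aa 1–527) coupled on a CM5 chip, with C-terminally biotinylated SETD3 (aa 1–605) as control. Test compounds were injected at five concentrations (0.6–50 µM, or 0.06–5 µM for some) at 50 µL/min. Running buffer was HBS-EP Plus (10 mM HEPES pH 7.4, 150 mM NaCl, 2 mM EDTA, 0.005% Tween-20) with 0.5% DMSO. Contact time was 60 s and dissociation 120 s, with blank-buffer and DMSO (0.4–0.6%) corrections.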"}}}
{"compound": "Nc1ncnc2c1ncn2[C@@H]1O[C@H](CSCC[C@H](N)C(=O)O)[C@@H](O)[C@H]1O", "note": "[SAH, S-Adenosylhomocysteine]", "values": [{"measurement": "IC50", "setting": "SARS-CoV-2 nsp14", "value": "0.13 ± 0.03", "unit": "µM"}, {"measurement": "Kd", "setting": "[1]", "value": 0.14, "unit": "µM"}]}
